Values joined by “and” are separate entries in the source; they are usually repeats but may differ in a detail not shown here. Equal values may be shown once. “Also recorded” adds a separate entry of the source.
Columns and labels:
[1] = system: patients with advanced NSCLC and EGFR gene mutations; test: Phase Ib safety and toxicity; type: in vivo, human
Method in brief: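 3+3 dose escalation (modified Fibonacci) of oral test compound, 100–650 mg flat doses twice daily for 28 days. Safety population was all patients dosed at least once. AEs were graded by NCI CTCAE v4.0. Haematology, liver and renal labs were taken predose on Days 1, 8, 15, 22 and 29, plus ECG, echocardiography and chest X-ray. MTD was defined by >1 DLT per dose level.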

[2] = Phase Ib pharmacokinetics, multi-dosing; type: in vivo, human
Method in brief: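 Oral test compound, flat doses twice daily for 28 days. Plasma sampled before the first daily dose on Days 8, 9, 10, 22 and 29. On Day 15, sampling ran 0.05 h predose and 0.5, 1, 1.5, 2, 4, 6, 8, 10 and 12 h post-dose. Assay by LC-MS with multiple reaction monitoring, LLOQ 1 ng/mL. Parameters were calculated from individual concentration-time profiles.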

[3] = 12 healthy volunteers, cited from earlier work
[4] = system: other investigated kinases; conditions: in vitro; cited from earlier work
patients = test: Ongoing study exploring higher simotinib doses; type: in vivo, human; conditions: 800 mg, 3 patients
[5] = system: advanced NSCLC with EGFR gene mutations; test: Phase Ib clinical antitumor activity; type: in vivo, human
[6] = multi-dosing 100 mg twice daily, N=2
[7] = multi-dosing 100 mg twice daily, N=2, mean±SD
[8] = multi-dosing 200 mg twice daily, N=3, mean±SD
[9] = multi-dosing 300 mg twice daily, N=3, mean±SD
[10] = multi-dosing 400 mg twice daily, N=15, mean±SD
[11] = multi-dosing 500 mg twice daily, N=12, mean±SD
[12] = multi-dosing 650 mg twice daily, N=6, mean±SD

## simotinib
[1]; 100 mg twice daily, N=2
  Aminotransferase elevation: 0 n (%)
  Bilirubin elevation: 0 n (%)
  Diarrhea: 0 n (%)
  Erythrocyte reduction: 0 n (%)
  Fatigue: 2 (100) n (%)
  Neutropenia: 0 n (%)
  Pruritus: 2 (100) n (%)
  Rash: 1 (50.0) n (%)
[1]; 200 mg twice daily, N=3
  Aminotransferase elevation: 0 n (%)
  Bilirubin elevation: 2 (66.7) n (%)
  Diarrhea: 3 (100) n (%)
  Erythrocyte reduction: 1 (33.3) n (%)
  Fatigue: 1 (33.3) n (%)
  Neutropenia: 3 (100) n (%)
  Pruritus: 2 (66.7) n (%)
  Rash: 2 (66.7) n (%)
[1]; 300 mg twice daily, N=3
  Aminotransferase elevation: 1 (33.3) n (%)
  Bilirubin elevation: 2 (66.7) n (%)
  Diarrhea: 3 (100) n (%)
  Erythrocyte reduction: 0 n (%)
  Fatigue: 2 (66.7) n (%)
  Neutropenia: 1 (33.3) n (%)
  Pruritus: 1 (33.3) n (%)
  Rash: 0 n (%)
[1]; 400 mg dose
  death during the treatment phase: 1 patient
[1]; 400 mg dose group
  patients with at least 1 study drug-related AE: 86.7%
[1]; 400 mg twice daily, N=15
  Aminotransferase elevation: 2 (13.3) n (%)
  Bilirubin elevation: 1 (6.7) n (%)
  Diarrhea: 7 (46.7) n (%)
  Erythrocyte reduction: 4 (26.7) n (%)
  Fatigue: 2 (13.3) n (%)
  Neutropenia: 3 (20.0) n (%)
  Pruritus: 4 (26.7) n (%)
  Rash: 2 (13.3) n (%)
[1]; 500 mg dose group
  patients with at least 1 study drug-related AE: 91.7%
[1]; 500 mg group
  AEs of grade ≥3: 3 patients
[1]; 500 mg twice daily, N=12
  Aminotransferase elevation: 2 (16.7) n (%)
  Bilirubin elevation: 2 (16.7) n (%)
  Diarrhea: 7 (58.3) n (%)
  Erythrocyte reduction: 2 (16.7) n (%)
  Fatigue: 3 (25.0) n (%)
  Neutropenia: 2 (16.7) n (%)
  Pruritus: 1 (8.3) n (%)
  Rash: 9 (75.0) n (%)
[1]; 650 mg twice daily, N=6
  Aminotransferase elevation: 3 (50.0) n (%)
  Bilirubin elevation: 0 n (%)
  Diarrhea: 3 (50.0) n (%)
  Erythrocyte reduction: 2 (33.3) n (%)
  Fatigue: 0 n (%)
  Neutropenia: 2 (33.3) n (%)
  Pruritus: 0 n (%)
  Rash: 3 (50) n (%)
[1]; 100, 200, 300, and 650 mg dose groups
  patients with at least 1 study drug-related AE: all patients
[1]; 100 to 650 mg twice daily
  tolerability: well tolerated
[1]; 100 to 650 mg twice daily, 28 days
  dose-limiting toxicity (DLT): no dose-limiting toxicities; also recorded: No DLT was observed
[1]; Total N=41
  Aminotransferase elevation: 8 (19.5) n (%)
  Bilirubin elevation: 7 (17.1) n (%)
  Diarrhea: 23 (56.1) n (%)
  Erythrocyte reduction: 9 (22.0) n (%)
  Fatigue: 10 (24.4) n (%)
  Neutropenia: 11 (26.8) n (%)
  Pruritus: 10 (24.4) n (%)
  Rash: 17 (41.5) n (%)
[1]; all doses, 7 of 41 patients
  AEs of grade ≥3, patients: 17.1%
[1]; all doses, 38 of 41 patients
  patients with at least one study drug-related AE: 92.7%
[1]; all doses, 39 of 41 patients
  patients with at least one AE: 95.1%
[1]; all doses, 41 patients
  anemia, frequency: 22.0%
  diarrhea, frequency: 56.1%
  fatigue, frequency: 24.4%
  increased level of aminotransferase, frequency: 19.5%
  increased level of bilirubin, frequency: 17.1%
  neutropenia, frequency: 26.8%
  pruritus, frequency: 24.4%
  rash, frequency: 41.5%
[1]; doses of up to 650 mg twice daily
  maximum tolerated dose (MTD): not found; also recorded: not reached
[1]; one patient, 500 mg
  patients who discontinued the study: 2.4%
[2]; 200–650 mg doses
  T1/2, range over doses: 8 to 13 h
[2]; [6]
  AUC0-∞: 956.9 ng·h/mL
  CL: 148.5 L/h
  T1/2: 6.2 h
  Tmax: 1.0(0–2.0) h
  Vd: 1323.3 L
[2]; [7]
  AUC0-last: 920.4 ± 349.2 ng·h/mL
  Cavg: 0.0767 ± 0.0291 µg/mL
  Cmax: 130.3 ± 70.3 ng/mL
  Cmin: 0.0545 ± 0.0321 µg/mL
[2]; multi-dosing 200 mg twice daily, N=3
  Tmax: 4.0 (2.0–4.0) h
[2]; [8]
  AUC0-last: 3,940.9±2,689.0 ng•hr/mL
  AUC0-∞: 6,571.6±3,241.2 ng•hr/mL
  CL: 66.1 ± 45.1 L/h
  Cavg: 0.3284 ± 0.2241 µg/mL
  Cmax: 447.0 ± 258.8 ng/mL
  Cmin: 0.207 ± 0.1527 µg/mL
  T1/2: 9.6 ± 4.2 h
  Vd: 1,050.0±1,020.6 L
[2]; multi-dosing 300 mg twice daily, N=3
  Tmax: 1.5 (1.0–2.0) h
[2]; [9]
  AUC0-last: 6,013.9±3,058.1 ng•hr/mL
  AUC0-∞: 9,728.6±1,648.2 ng•hr/mL
  CL: 57.3 ± 29.1 L/h
  Cavg: 0.5012 ± 0.2548 µg/mL
  Cmax: 1,519.0±1,132.8 ng/mL
  Cmin: 0.288 ± 0.1174 µg/mL
  T1/2: 10.4 ± 7.8 h
  Vd: 1,019.6±1,077.5 L
[2]; multi-dosing 400 mg twice daily, N=15
  Tmax: 2.0 (0–8.0) h
[2]; [10]
  AUC0-last: 5,245.7±2,194.4 ng•hr/mL
  AUC0-∞: 10,577.7±5,867.6 ng•hr/mL
  CL: 99.5 ± 70.4 L/h
  Cavg: 0.4371 ± 0.1829 µg/mL
  Cmax: 767.9 ± 338.1 ng/mL
  Cmin: 0.2516 ± 0.127 µg/mL
  T1/2: 13.0 ± 11.8 h
  Vd: 2,000.6±3,169.6 L
[2]; multi-dosing 500 mg twice daily, N=12
  Tmax: 1.8 (1.0–6.0) h
[2]; [11]
  AUC0-last: 7,819.8±1,942.3 ng•hr/mL
  AUC0-∞: 12,780.6±3,894.7 ng•hr/mL
  CL: 67.7 ± 17.2 L/h
  Cavg: 0.6516 ± 0.1619 µg/mL
  Cmax: 1,396.0±534.8 ng/mL
  Cmin: 0.3783 ± 0.132 µg/mL
  T1/2: 8.4 ± 2.8 h
  Vd: 811.3 ± 326.9 L
[2]; multi-dosing 650 mg twice daily, N=6
  Tmax: 2.0 (1.5–8) h
[2]; [12]
  AUC0-last: 4,615.7±1,599.7 ng•hr/mL
  AUC0-∞: 8,193.3±3,211.2 ng•hr/mL
  CL: 156.3 ± 55.6 L/h
  Cavg: 0.3846 ± 0.1333 µg/mL
  Cmax: 650.8 ± 234.7 ng/mL
  Cmin: 0.2143 ± 0.0848 µg/mL
  T1/2: 9.2 ± 1.9 h
  Vd: 2,021.8±635.7 L
[2]; multiple dosing, 300, 400, 500, and 650 mg doses
  time to maximum concentration, range over doses: 1.5 to 2.0 h
[3]; dose range 25–500 mg
  average clearance (CL) T1/2: 8 to 12 h
[3]; phase Ia
  tolerability: well tolerated
[4]
  activity on other investigated kinases: no significant activity
patients
  bradycardia: 1 patient
  decreased blood pressure of <90/60 mmHg: occurred in all patients
  dose reduction due to cardiovascular events: 1 patient
[5]; 100 mg group
  deaths during the whole study: 2 deaths
[5]; 200 mg group
  deaths during the whole study: 3 deaths
[5]; 300 mg group
  deaths during the whole study: 1 deaths
[5]; 400 mg group
  deaths during the whole study: 1 deaths
[5]; 500 mg, 12 patients
  partial response in patients with brain metastases: 16.7% and 16%
[5]; 650 mg, 6 patients
  partial response in patients with brain metastases: 50%
[5]; 41 patients, RECIST 1.1
  stable disease as best response: 46.3%
[5]; all doses
  deaths during the whole study (treatment phase and follow-up period): 7 deaths
  survival rate at 1-year: 88.2%
[5]; all doses, Kaplan–Meier, 95%CI 4.7, 12.1
  median PFS: 9.9 months
[5]; all doses, Kaplan–Meier, 95%CI 12.3, 22.5
  median OS: 14.6 months
[5]; of the 18 patients with brain metastases
  patients with brain metastases who achieved partial response on these metastases: 5 patients
